Active and inactive are the calls of the source. The calls are words filed in the database; no cut-off is given here.
molecular target: T1, Polyunsaturated fatty acid 5-lipoxygenase (Rattus norvegicus, UniProt P12527); assay: In vitro inhibition of 5-lipoxygenase (5-lo) from the 20000 g supernatant of RBI-1 cells; type: cell-based
T1 sequence (P12527 whole entry): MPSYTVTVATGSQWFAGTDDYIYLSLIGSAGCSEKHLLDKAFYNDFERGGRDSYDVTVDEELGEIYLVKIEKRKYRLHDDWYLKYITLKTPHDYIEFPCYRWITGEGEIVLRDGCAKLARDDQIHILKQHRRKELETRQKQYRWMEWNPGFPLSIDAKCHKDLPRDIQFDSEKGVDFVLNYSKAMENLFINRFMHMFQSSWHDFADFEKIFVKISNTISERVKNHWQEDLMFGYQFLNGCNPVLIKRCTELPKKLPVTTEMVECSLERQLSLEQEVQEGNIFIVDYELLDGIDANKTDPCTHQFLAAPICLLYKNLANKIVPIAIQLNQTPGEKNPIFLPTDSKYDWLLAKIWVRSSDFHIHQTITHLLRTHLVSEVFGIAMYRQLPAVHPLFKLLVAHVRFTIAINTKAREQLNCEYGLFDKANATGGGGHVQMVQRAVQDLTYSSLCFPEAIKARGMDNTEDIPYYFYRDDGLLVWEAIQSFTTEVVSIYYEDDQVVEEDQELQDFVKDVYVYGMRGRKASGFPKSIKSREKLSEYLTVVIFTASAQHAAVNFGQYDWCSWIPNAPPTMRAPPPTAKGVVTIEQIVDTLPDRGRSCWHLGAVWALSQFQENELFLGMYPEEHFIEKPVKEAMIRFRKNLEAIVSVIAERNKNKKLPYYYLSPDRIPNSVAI

IC50 [µM] | Structure (SMILES)
1.4 | CC(=O)c1ccc(-c2nc(O)c(C)s2)cc1
30 | Cc1sc(-c2ccc(C(=O)O)cc2)nc1O
2.1 | Cc1sc(-c2ccccn2)nc1O
15 | Cc1sc(-c2ccc(N)cc2)nc1O
14 | CC(=O)Oc1nc(-c2ccc(C(=O)O)cc2)sc1C
1.1 | COc1ccc(-c2nc(O)c(C)s2)cc1
2.2 | Cc1sc(-c2ccc(S(N)(=O)=O)cc2)nc1O
14 | Cc1sc(-c2ccncc2)nc1O
16 | Cc1sc(-c2cnc3ccccc3c2)nc1O
7.3 | CCCCCC/C(O)=C\C/C=C\C/C=C\C=C\CCCCC(=O)O
1.4 | Cc1sc(-c2cccs2)nc1O
18 | CCCCc1sc(-c2ccccc2)nc1O
4.8 | Cc1sc(-c2ccc(C(N)=O)cc2)nc1O
2.4 | Cc1sc(-c2ccco2)nc1O
31 | Cc1sc(-c2cc[nH]n2)nc1O
2.7 | Cc1sc(-c2ccc(SC(F)(F)F)cc2)nc1O

molecular target: T2, Polyunsaturated fatty acid 5-lipoxygenase (Rattus norvegicus) (UniProt P12527); assay: The compound was tested for the in vitro inhibition of 5-lipoxygenase (5-lo) from the 20000 g supernatant of RBI-1 cells measured at a concentration of 30 uM; type: cell-based
T2 sequence (whole entry): T1 sequence (P12527 whole entry)
Method in brief: (§1)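 20000g supernatant of homogenized RBL-1 cells (7.5 × 10⁶ cell equiv/mL) preincubated 20 min at 37 °C with inhibitor or 2% Me₂SO vehicle in pH 6.8 BES/PIPES buffer with EDTA, NaCl, 0.7 mM CaCl₂. Reaction started with 66 μM [¹⁴C]arachidonic acid. [¹⁴C]-5-HETE counted by scintillation, corrected for [³H]-5-HETE recovery.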

inhibition [%] | Structure (SMILES)
8 | O=C1CSC(c2cccnc2)=N1
26 | O=C1CSC(c2ccccc2)=N1

molecular target: T2, Polyunsaturated fatty acid 5-lipoxygenase (Rattus norvegicus); assay: The compound was tested for the in vitro inhibition of 5-lipoxygenase (5-lo) from the 20000 g supernatant of RBI-1 cells; NS indicates nonsignificant inhibition at 32 uM concentration; type: cell-based; method in brief: as §1

inhibition | Structure (SMILES)
inactive | CCOC(=O)Cc1nc(O)c(C)s1
inactive | CCCc1sc(-c2ccccc2)nc1OS(C)(=O)=O
inactive | Nc1nc(-c2ccccc2)sc1-c1ccccc1
inactive | COc1nc(-c2ccccc2)sc1-c1ccccc1
inactive | Cc1sc(C(=O)O)nc1O
inactive | CCOC(=O)c1nc(O)c(C)s1

molecular target: T2, Polyunsaturated fatty acid 5-lipoxygenase (Rattus norvegicus); assay: The compound was tested for the in vitro inhibition of 5-lipoxygenase (5-lo) from the 20000 g supernatant of RBI-1 cells at a concentration of 30 uM; type: cell-based; method in brief: as §1

inhibition [%] | Structure (SMILES)
24 | O=C(O)Cc1sc(-c2ccccc2)nc1O
40 | Cc1sc(-c2ccc(-c3ccccc3)cc2)nc1O
17 | CCOC(=O)c1sc(-c2ccccc2)nc1O

molecular target: T2, Polyunsaturated fatty acid 5-lipoxygenase (Rattus norvegicus); assay: The compound was tested for the in vitro inhibition of 5-lipoxygenase from the 20000 g supernatant of RBI-1 cells; NS indicates nonsignificant inhibition at 32 uM concentration; type: cell-based; method in brief: as §1

inhibition | Structure (SMILES)
inactive | Cc1nc(O)c(C)s1
inactive | Cc1sc(NN)nc1O
inactive | Cc1sc(N)nc1O
